Measured values reported in ChEMBL document CHEMBL3091291, “Synthesis and pharmacological characterization of benzenesulfonamides as dual species inhibitors of human and murine mPGES-1” (Bioorg Med Chem, 2013).
Calls of active or inactive are those of the source. The calls are words filed in the database; no cut-off is given here.

Columns and labels:
[1] = biological target: T1, Prostaglandin E synthase (Homo sapiens) (UniProt O14684); experiment: Inhibition of mPGES-1 in human HeLa cells using PGH2 as substrate assessed as inhibition of IL-1beta/TNFalpha-stimulated PGE2 production at 5 uM preincubated for 30 mins followed by substrate addition measured after 1 min by LC-MS/MS analysis; type: cell-based
T1 sequence (whole entry): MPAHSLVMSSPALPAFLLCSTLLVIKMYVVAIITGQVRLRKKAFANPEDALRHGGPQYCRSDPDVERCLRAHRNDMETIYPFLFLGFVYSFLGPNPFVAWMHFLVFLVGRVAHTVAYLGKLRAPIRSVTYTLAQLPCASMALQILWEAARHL
Method in brief: (§1)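 Microsomal fraction from HeLa, NIH-3T3 or RAW 264.7 cells, obtained by sonication and ultracentrifugation, resuspended in 0.1 M KPi pH 7.4 with 2.5 mM reduced GSH. Protein at 0.15 mg/mL (HeLa, NIH) or 0.3 mg/mL (RAW) incubated with compound 30 min on ice. Reaction started with 20 µM PGH₂, stopped after 1 min with FeCl₂/citric acid. PGE₂ quantified by SPE and LC–MS/MS. IC50 from four-parameter logistic fit of increasing concentrations.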

[2] = biological target: T2, Polyunsaturated fatty acid 5-lipoxygenase (Homo sapiens) (UniProt P09917); experiment: Inhibition of calcium ionophore (A23187)-stimulated human 5-LO assessed as reduction of 5(S)-HETE production by measuring remaining activity at 100 uM preincubated for 15 mins followed by calcium ionophore (A23187) addition measured after 15 mins by LC-MS/MS analysis
T2 sequence (whole entry): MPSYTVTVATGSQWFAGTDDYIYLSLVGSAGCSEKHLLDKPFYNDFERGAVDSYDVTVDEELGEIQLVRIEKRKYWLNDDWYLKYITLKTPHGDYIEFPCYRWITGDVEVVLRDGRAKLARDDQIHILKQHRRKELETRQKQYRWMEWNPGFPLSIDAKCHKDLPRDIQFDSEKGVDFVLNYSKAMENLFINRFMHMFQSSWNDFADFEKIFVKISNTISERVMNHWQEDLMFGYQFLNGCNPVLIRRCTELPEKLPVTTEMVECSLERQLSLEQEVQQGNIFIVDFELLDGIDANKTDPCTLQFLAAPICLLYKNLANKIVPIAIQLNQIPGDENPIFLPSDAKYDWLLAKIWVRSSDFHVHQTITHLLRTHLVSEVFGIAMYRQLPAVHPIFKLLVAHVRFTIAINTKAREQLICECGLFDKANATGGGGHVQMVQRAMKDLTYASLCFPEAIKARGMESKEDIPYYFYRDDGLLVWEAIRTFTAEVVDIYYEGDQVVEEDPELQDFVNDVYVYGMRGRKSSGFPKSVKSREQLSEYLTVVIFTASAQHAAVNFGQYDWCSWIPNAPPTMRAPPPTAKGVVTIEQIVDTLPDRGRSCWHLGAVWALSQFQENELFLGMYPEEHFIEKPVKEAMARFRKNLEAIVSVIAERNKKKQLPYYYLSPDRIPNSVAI
Method in brief: (§2)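 Heparinized human whole blood (500 µL) preincubated with compound 15 min at 37 °C, then stimulated with 20 µM calcium ionophore A23187 in autologous plasma for 15 min at 37 °C. Plasma spiked with deuterated LTB₄ and HETE internal standards, extracted into ethyl acetate, analysed by LC–MS/MS. Inhibition scored when a level fell by 33% or more versus control.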

[3] = biological target: T3, Prostaglandin G/H synthase 2 (Homo sapiens) (UniProt P35354); experiment: Inhibition of LPS-stimulated COX2 in human whole blood assessed as reduction in PGE2 production by measuring remaining activity at 100 uM preincubated for 15 mins followed by LPS addition measured after 24 hrs by LC-MS/MS analysis
T3 sequence (whole entry): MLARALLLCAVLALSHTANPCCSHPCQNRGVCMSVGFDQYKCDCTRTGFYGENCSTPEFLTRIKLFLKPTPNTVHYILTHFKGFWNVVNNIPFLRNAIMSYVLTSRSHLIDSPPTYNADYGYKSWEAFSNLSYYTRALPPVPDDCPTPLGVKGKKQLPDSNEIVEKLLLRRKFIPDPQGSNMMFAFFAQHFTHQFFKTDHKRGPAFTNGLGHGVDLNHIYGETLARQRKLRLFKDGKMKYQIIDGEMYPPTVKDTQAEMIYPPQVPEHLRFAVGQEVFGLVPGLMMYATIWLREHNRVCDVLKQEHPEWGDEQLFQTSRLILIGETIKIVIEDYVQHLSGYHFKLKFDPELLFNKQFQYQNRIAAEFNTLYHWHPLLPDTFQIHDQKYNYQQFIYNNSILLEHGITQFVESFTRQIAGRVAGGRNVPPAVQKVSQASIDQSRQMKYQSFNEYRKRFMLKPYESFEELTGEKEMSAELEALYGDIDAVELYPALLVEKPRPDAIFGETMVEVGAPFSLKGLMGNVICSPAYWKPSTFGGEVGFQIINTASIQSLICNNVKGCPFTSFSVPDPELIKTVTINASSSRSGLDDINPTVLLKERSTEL
Method in brief: (§3)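 Heparinized human whole blood (500 µL) mixed with compound in DMSO, with acetylsalicylic acid added to block COX-1, held 15 min at 37 °C, then stimulated with LPS in autologous plasma to induce COX-2/mPGES-1. After 24 h at 37 °C, samples chilled 5 min on ice; plasma collected, prostaglandins extracted and measured by LC–MS/MS. Remaining activity given relative to vehicle control.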

[4] = biological target: T3, Prostaglandin G/H synthase 2 (Homo sapiens); experiment: Inhibition of LPS-stimulated COX2 in human whole blood assessed as reduction in PGF2alpha production by measuring remaining activity at 100 uM preincubated for 15 mins followed by LPS addition measured after 24 hrs by LC-MS/MS analysis; method in brief: as §3
[5] = biological target: T4, Prostaglandin E synthase (Mus musculus) (UniProt Q9JM51); experiment: Inhibition of mPGES-1 in mouse RAW264.7 cells using PGH2 as substrate assessed as inhibition of LPS-stimulated PGE2 production at 5 uM preincubated for 30 mins followed by substrate addition measured after 1 min by LC-MS/MS analysis; type: cell-based; method in brief: as §1
T4 sequence (whole entry): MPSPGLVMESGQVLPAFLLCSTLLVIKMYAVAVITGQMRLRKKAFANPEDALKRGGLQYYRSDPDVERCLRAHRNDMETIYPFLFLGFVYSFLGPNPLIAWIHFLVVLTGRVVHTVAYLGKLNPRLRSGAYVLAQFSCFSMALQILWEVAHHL

Prostaglandin E synthase = biological target: T5, Prostaglandin E synthase (Homo sapiens, UniProt O14684); experiment: Inhibition of mPGES-1 in human HeLa cells using PGH2 as substrate assessed as inhibition of IL-1beta/TNFalpha-stimulated PGE2 production preincubated for 30 mins followed by substrate addition measured after 1 min by LC-MS/MS analysis; type: cell-based; method in brief: as §1
T5 sequence (O14684 whole entry): T1 sequence (whole entry)

[6] = biological target: T4, Prostaglandin E synthase (Mus musculus); experiment: Inhibition of mPGES-1 in Swiss mouse NIH/3T3 cells using PGH2 as substrate assessed as inhibition of IL-1beta/TNFalpha-stimulated PGE2 production at 5 uM preincubated for 30 mins followed by substrate addition measured after 1 min by LC-MS/MS analysis; type: cell-based; method in brief: as §1
[7] = biological target: T2, Polyunsaturated fatty acid 5-lipoxygenase (Homo sapiens); experiment: Inhibition of calcium ionophore (A23187)-stimulated human 5-LO assessed as reduction of LTB4 production by measuring remaining activity at 100 uM preincubated for 15 mins followed by calcium ionophore (A23187) addition measured after 15 mins by LC-MS/MS analysis; method in brief: as §2
[8] = Cytotoxicity against IL-1beta/TNFalpha-stimulated human HeLa cells assessed as cell viability at 100 uM after 24 hrs by WST-1 assay; type: cell-based; conditions: IL-1beta/TNFalpha-stimulated HeLa cells, read-out: Activity
Method in brief: (§4)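 HeLa cells seeded at 3 × 10³ per well in medium with 10% FCS, grown 24 h at 37 °C, then stimulated with IL-1b (1 ng/mL) + TNFa (5 ng/mL) and treated at the same time with compound (1, 10, 100 µM) or DMSO for 24 h. WST-1 reagent then added for 90–150 min; absorbance read at 450 nm against 620 nm reference.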

HeLa = experiment: Cytotoxicity against IL-1beta/TNFalpha-stimulated human HeLa cells assessed as cell viability up to 10 uM after 24 hrs by WST-1 assay; type: cell-based; method in brief: as §4
[9] = biological target: Prostaglandin G/H synthase 1 (Homo sapiens) (UniProt P23219); experiment: Inhibition of COX1 in human whole blood assessed as reduction in PGD2 production by measuring remaining activity at 100 uM after 1 hr by LC-MS/MS analysis
Chain of Prostaglandin G/H synthase 1 (Homo sapiens) (P23219 whole entry): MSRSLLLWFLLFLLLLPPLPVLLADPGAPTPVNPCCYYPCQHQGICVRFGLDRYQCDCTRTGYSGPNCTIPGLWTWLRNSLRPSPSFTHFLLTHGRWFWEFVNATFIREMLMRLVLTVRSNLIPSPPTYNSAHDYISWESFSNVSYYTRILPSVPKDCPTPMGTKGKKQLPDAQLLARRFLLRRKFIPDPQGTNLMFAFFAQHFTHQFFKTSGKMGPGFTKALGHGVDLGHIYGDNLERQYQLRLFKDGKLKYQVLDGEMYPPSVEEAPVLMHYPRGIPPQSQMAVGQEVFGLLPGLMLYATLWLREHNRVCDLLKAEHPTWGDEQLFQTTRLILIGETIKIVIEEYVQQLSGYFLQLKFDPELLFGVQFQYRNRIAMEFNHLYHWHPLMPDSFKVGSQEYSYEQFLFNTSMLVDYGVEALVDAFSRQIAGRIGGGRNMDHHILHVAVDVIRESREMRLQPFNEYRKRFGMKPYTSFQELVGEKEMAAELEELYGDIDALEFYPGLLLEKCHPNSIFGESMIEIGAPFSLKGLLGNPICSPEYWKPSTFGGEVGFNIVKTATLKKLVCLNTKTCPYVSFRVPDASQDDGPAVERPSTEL

[10] = biological target: Prostaglandin G/H synthase 1 (Homo sapiens) (UniProt P23219); experiment: Inhibition of COX1 in human whole blood assessed as reduction in TXB2 production by measuring remaining activity at 100 uM after 1 hr by LC-MS/MS analysis
[11] = biological target: T1, Prostaglandin E synthase (Homo sapiens); experiment: Inhibition of mPGES-1 in human HeLa cells using PGH2 as substrate assessed as inhibition of IL-1beta/TNFalpha-stimulated PGE2 production at 100 uM after 24 hrs by LC-MS/MS analysis; type: cell-based
Method in brief: (§5)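 HeLa cells (2 × 10⁴ per well) grown 24 h at 37 °C, then given fresh medium with 1 ng/mL IL-1b + 5 ng/mL TNFa (or PBS for unstimulated control) plus compound (1, 10 or 100 µM) or DMSO for 24 h at 37 °C. Supernatant mixed with H₃PO₄, EDTA and deuterated internal standards; PGE₂ measured by SPE and LC–MS/MS.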

[12] = biological target: T1, Prostaglandin E synthase (Homo sapiens); experiment: Inhibition of mPGES-1 in human HeLa cells using PGH2 as substrate assessed as inhibition of IL-1beta/TNFalpha-stimulated PGE2 production at 1 to 10 uM after 24 hrs by LC-MS/MS analysis; type: cell-based; method in brief: as §5

SMILES	inhibition [1] [%]	other results
O=S(=O)(c1ccc(C(F)(F)F)cc1)N(Cc1ccccc1)Cc1ccccc1	11.9	
O=S(=O)(c1ccccc1Cl)N(Cc1ccccc1)Cc1ccccc1	< 0	
O=C(O)c1ccc(S(=O)(=O)N(Cc2ccc(Cl)cc2)CC2CCCCC2)cc1	48.4	
O=C(O)c1ccc(S(=O)(=O)N(CCCc2ccccc2)Cc2ccccc2)cc1	73	Activity [3]: 68%; Activity [4]: 129%
O=S(=O)(c1ccc(F)cc1)N(Cc1ccccc1)Cc1ccccc1	< 0	
Cc1ccc(-c2cc(C(F)(F)F)nn2-c2ccc(S(N)(=O)=O)cc2)cc1 [CELECOXIB]		viability at 24 h, 100 µM [8]: 50%; Activity (HeLa): Non-toxic; inhibition [11]: Active; inhibition [12]: inactive
O=S(=O)(c1ccc(Cl)cc1)N(Cc1ccccc1)Cc1ccccc1	< 0	
COc1ccc(CN(Cc2nc(C)cs2)S(=O)(=O)c2ccc(C(=O)O)cc2)cc1	2.9	
COc1ccc(CN(Cc2ccsc2)S(=O)(=O)c2ccc(C(=O)O)cc2)cc1	11.9	
O=C(O)c1ccc(CN(Cc2ccccc2)Cc2ccccc2)cc1	17.4	
N#Cc1ccc(S(=O)(=O)N(Cc2ccccc2)Cc2ccccc2)cc1	34.1	
COc1ccc(CN(Cc2cccc(C#N)c2)S(=O)(=O)c2ccc(C(=O)O)cc2)cc1	6	
O=C(O)c1cccc(S(=O)(=O)N(Cc2ccccc2)Cc2ccccc2)c1	35.8	
O=S(=O)(c1cccc(Cl)c1)N(Cc1ccccc1)Cc1ccccc1	6.2	
O=C(O)c1ccc(S(=O)(=O)N(CCc2ccccc2)Cc2ccccc2)cc1	57	Activity [3]: 83.3%; Activity [4]: 117%
COc1ccc(CN(Cc2ccoc2)S(=O)(=O)c2ccc(C(=O)O)cc2)cc1	14.2	
COc1ccc(CN(Cc2ccc(C#N)cc2)S(=O)(=O)c2ccc(C(=O)O)cc2)cc1	< 0	
N#Cc1ccc(S(=O)(=O)N(Cc2ccccc2)Cc2ccc(Oc3ccccc3)cc2)cc1	1	

Second part, led by results:

inhibition [1] [%]	SMILES	other results
76	O=C(O)c1ccc(S(=O)(=O)N(Cc2ccc(-c3ccccc3)cc2)CC2CCCCC2)cc1	Activity [2]: 75.9%; Activity [3]: 69.7%; Activity [4]: 117%; inhibition [5]: 44.4%; IC50 (Prostaglandin E synthase): 0.8 µM; inhibition [6]: 51.9%; Activity [7]: 75.7%
< 0	CCCCN(c1ccccc1)S(=O)(=O)c1ccc(C(=O)O)cc1	
58.7	O=C(O)c1ccc(S(=O)(=O)N2CCN(c3ccccc3)CC2)cc1	
19.1	CCCCN(Cc1ccccc1)S(=O)(=O)c1ccc(C(=O)O)cc1	viability at 24 h, 100 µM [8]: 50%; Activity (HeLa): Non-toxic; Activity [2]: 121%; Activity [9]: 73.4%; Activity [3]: 62.8%; Activity [10]: 97.8%; Activity [4]: 117%; inhibition [11]: Active; inhibition [12]: inactive; Activity [7]: 124%
< 0	CCN(Cc1ccccc1)S(=O)(=O)c1ccc(C(=O)O)cc1	
26.4	O=C(O)c1ccc(S(=O)(=O)N(Cc2ccccc2)c2ccccc2)cc1	
< 0	CCN(c1ccccc1)S(=O)(=O)c1ccc(C(=O)O)cc1	
51.4	O=C(O)c1ccc(S(=O)(=O)N(Cc2ccccc2)Cc2ccccc2)cc1	
79.2	O=C(O)c1ccc(S(=O)(=O)N(Cc2ccc(Oc3ccccc3)cc2)CC2CCCCC2)cc1	
